From paper PMC5357090 (Saudi Pharmaceutical Journal : SPJ, 2016) come the findings set out here.

The structures appear in SMILES notation. Where two headings read alike, the source gives them in different places.

One experiment relates to HeLa. Put plainly: In vitro anticancer activity, MTT assay, HeLa. The following applies: for IC50: Homo sapiens, HeLa, 48 h; for anticancer activity against HeLa cells (in words): MTT, 48 h exposure, compared with the standard cisplatin. The experiment is classed as cell-based, human. The method in brief: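 HeLa cells came from NCCS and were kept in MEM with 10% FBS at 37 °C and 5% CO2. Cells were seeded at 10,000/well in 5% FBS medium and left 24 h to attach. DMSO solutions were diluted in serum-free medium to 6.25–100 µM (five concentrations) and applied for 48 h, in triplicate. MTT was added for 4 h at 37 °C, formazan dissolved in DMSO, and A570 read. % inhibition was taken against untreated control. IC50 came from nonlinear regression against log concentration.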
Background: Tetrazolium dyes change colour on reduction, which living cells bring about.

The next experiment deals with MCF-7. The experiment is described as follows: In vitro anticancer activity, MTT assay, MCF-7. It counts as cell-based. Particulars: for IC50: Homo sapiens, MCF7, 48 h, read-out: IC50 MCF-7; for anticancer activity against MCF-7 cells (in words): MTT, 48 h exposure, compared with the standard cisplatin.
The test system of the next experiment is α-amylase. Put plainly: α-Amylase assay. The experiment is classed as biochemical. Particulars: compared to the standard acarbose; 50-1000 μm. The method in brief: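 α-Amylase was used at 0.1 mg/mL in PBS (0.02 mol/L, pH 6.8). Enzyme was preincubated with the test solution at 37 °C for 5 min. The reaction was started with 1.0% (w/v) starch. It was stopped with DNS reagent (1% dinitrosalicylic acid, 0.05% Na2SO3, 1% NaOH), then heated at 100 °C for 5 min and cooled to room temperature. Absorbance was read at 540 nm.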

Setting [1] is: read-out: IC50 values, range over MCF-7 and HeLa cells.

Take `Cc1ccc(C(=O)Nc2cccc(-c3nnc(C4CCCCC4)o3)c2)cc1` [Compound 7b, N-[3-(5-Cyclohexyl-[1,3,4]oxadiazol-2-yl)-phenyl]-4-methyl-benzamide]: the IC50 in the experiment on HeLa (read-out: IC50 HeLa) and in the experiment with MCF-7 was ≥ 100 µM in each case.

As to `O=C(Cc1ccccc1F)Nc1cccc(-c2nnc(C3CCCCC3)o2)c1` [Compound 7c, N-[3-(5-Cyclohexyl-[1,3,4]oxadiazol-2-yl)-phenyl]-2-(2-fluoro-phenyl)acetamide], the IC50 in the experiment with HeLa (read-out: IC50 HeLa) came to 80.1 µM. For the same molecule, in the experiment on HeLa, the “anticancer activity against HeLa cells (in words)” value is reported as “good activity”. In the experiment on MCF-7, the half-inhibitory concentration (IC50) was 78.3 µM and the “anticancer activity against MCF-7 cells (in words)” value is reported as “good activity”.

Take `O=C(C=Cc1ccco1)Nc1cccc(-c2nnc(C3CCCCC3)o2)c1` [Compound 7i, N-[3-(5-Cyclohexyl-[1,3,4]oxadiazol-2-yl)-phenyl]-3-furan-2-yl-acrylamide]: the 50% inhibitory concentration (IC50) with HeLa (read-out: IC50 HeLa) and with MCF-7 was ≥ 100 µM throughout.

Take `O=S(=O)(Nc1cccc(-c2nnc(C3CCCCC3)o2)c1)c1cc(Cl)cc(Cl)c1` [Compound 8c, 3,5-Dichloro-N-[3-(5-cyclohexyl-[1,3,4]oxadiazol-2-yl)-phenyl]-benzenesulphonamide]: the half-inhibitory concentration (IC50) in the experiment with HeLa (read-out: IC50 HeLa) and in the experiment with MCF-7 was ≥ 100 µM throughout. Moreover, the “inhibitory activity against α-amylase (in words)” value (“inhibitory activity” below) in the experiment on α-amylase is “better than all other compounds”.

In the case of `O=C(Nc1cccc(-c2nnc(C3CCCCC3)o2)c1)c1cnccn1` [Compound 7e, Pyrazine-2-carboxylic acid [3-(5-cyclohexyl-[1,3,4]oxadiazol-2-yl)-phenyl]-amide], the IC50 with HeLa (read-out: IC50 HeLa) and with MCF-7 was ≥ 100 µM each time. For the same molecule, the “inhibitory activity” value in the experiment with α-amylase is “moderate activities”.

With `O=C(Nc1cccc(-c2nnc(C3CCCCC3)o2)c1)c1ccco1` [Compound 7h, Furan-2-carboxylic acid [3-(5-cyclohexyl-[1,3,4]oxadiazol-2-yl)-phenyl]-amide], the concentration for half-maximal inhibition (IC50) with HeLa (read-out: IC50 HeLa) and in the experiment on MCF-7 was ≥ 100 µM in each case.

Take `O=C(Nc1cccc(-c2nnc(C3CCCCC3)o2)c1)C1CCCC1` [Compound 7g, Cyclopentane carboxylic acid [3-(5-cyclohexyl-[1,3,4]oxadiazol-2-yl)-phenyl]-amide]: the IC50 with HeLa (read-out: IC50 HeLa) and in the experiment with MCF-7 was ≥ 100 µM throughout. For the same molecule, in the experiment with α-amylase, the “inhibitory activity” value is listed as “moderate activities”.

Consider `CC(C)(C)c1ccc(S(=O)(=O)Nc2cccc(-c3nnc(C4CCCCC4)o3)c2)cc1` [Compound 8b, 4-tert-Butyl-N-[3-(5-cyclohexyl-[1,3,4]oxadiazol-2-yl)-phenyl]-benzenesulphonamide], for which, in the experiment on HeLa (read-out: IC50 HeLa), the IC50 stood at 62.9 µM. For the same molecule, in the experiment on HeLa, the “anticancer activity against HeLa cells (in words)” value is “good activity”. In the experiment on MCF-7, the IC50 amounted to 60.9 µM and the “anticancer activity against MCF-7 cells (in words)” value was “good activity”.

`COc1cccc(NC(=O)Nc2cccc(-c3nnc(C4CCCCC4)o3)c2)c1` [Compound 6c, 1-[3-(5-Cyclohexyl-[1,3,4]oxadiazol-2-yl)-phenyl]-3-(3-methoxy-phenyl)-urea]: the results for the IC50 in the experiment on HeLa (read-out: IC50 HeLa), in the experiment on HeLa (setting [1]) and in the experiment on MCF-7 were 45.6 µM, 23.5 to 45.6 µM and 28.6 µM, respectively. In addition, the “anticancer activity against HeLa cells (in words)” value in the experiment on HeLa was “significant activity”. In the experiment with MCF-7, the “anticancer activity against MCF-7 cells (in words)” value is reported as “significant activity”.

Regarding `Cc1ccc(NC(=O)Nc2cccc(-c3nnc(C4CCCCC4)o3)c2)cc1` [Compound 6b, 1-[3-(5-Cyclohexyl-[1,3,4]oxadiazol-2-yl)-phenyl]-3-p-tolyl-urea], the IC50 was 30.4 µM with HeLa (read-out: IC50 HeLa), 23.5 to 45.6 µM with HeLa (setting [1]) and 23.5 µM with MCF-7. The “anticancer activity against HeLa cells (in words)” value in the experiment with HeLa is “significant activity”. Also, in the experiment on MCF-7, the “anticancer activity against MCF-7 cells (in words)” value is “significant activity”. The “inhibitory activity” value in the experiment with α-amylase is “moderate activities”.

Turning to `O=C(Nc1cccc(-c2nnc(C3CCCCC3)o2)c1)c1ccc(Cl)cc1` [Compound 7a, 4-Chloro-N-[3-(5-cyclohexyl-[1,3,4]oxadiazol-2-yl)-phenyl]-benzamide], the half-maximal inhibitory concentration (IC50) in the experiment with HeLa (read-out: IC50 HeLa) and in the experiment on MCF-7 was ≥ 100 µM in each case.

With `O=C(Nc1cccc(-c2nnc(C3CCCCC3)o2)c1)c1cc(F)cc(F)c1` [Compound 7d, N-[3-(5-Cyclohexyl-[1,3,4]oxadiazol-2-yl)-phenyl]-3,5-difluoro-benzamide], the half-inhibitory concentration (IC50) in the experiment on HeLa (read-out: IC50 HeLa) worked out at 58.8 µM. Further, in the experiment with HeLa, the “anticancer activity against HeLa cells (in words)” value was “good activity”. Also, in the experiment on MCF-7, the IC50 is 62.4 µM and the “anticancer activity against MCF-7 cells (in words)” value was “good activity”. In addition, in the experiment on α-amylase, the “inhibitory activity” value is given as “moderate activities”.

For the molecule `O=C(Nc1ccc(F)cc1)Nc1cccc(-c2nnc(C3CCCCC3)o2)c1` [Compound 6a, 1-[3-(5-Cyclohexyl-[1,3,4]oxadiazol-2-yl)-phenyl]-3-(4-fluoro-phenyl)-urea], the 50% inhibitory concentration (IC50) with HeLa (read-out: IC50 HeLa) was 79.7 µM. Also, the “anticancer activity against HeLa cells (in words)” value in the experiment with HeLa is on record as “good activity”. For the same molecule, in the experiment on MCF-7, the IC50 came to 81.6 µM and the “anticancer activity against MCF-7 cells (in words)” value is “good activity”. In addition, the “inhibitory activity” value with α-amylase is on record as “moderate activities”.

For `Cc1ccc(S(=O)(=O)Nc2cccc(-c3nnc(C4CCCCC4)o3)c2)cc1` [Compound 8a, N-[3-(5-Cyclohexyl-[1,3,4]oxadiazol-2-yl)-phenyl]-4-methyl-benzenesulphonamide], the IC50 with HeLa (read-out: IC50 HeLa) and with MCF-7 was ≥ 100 µM each time.

As for `O=C(Cc1c[nH]c2ccccc12)Nc1cccc(-c2nnc(C3CCCCC3)o2)c1` [Compound 7f, N-[3-(5-Cyclohexyl-[1,3,4]oxadiazol-2-yl)-phenyl]-2-(1H-indol-3-yl)-acetamide], the figures for the IC50 in the experiment on HeLa (read-out: IC50 HeLa) and in the experiment with MCF-7 were 100 µM and ≥ 100 µM, respectively. Besides, the “inhibitory activity” value with α-amylase is recorded as “better than all other compounds”.

The IC50 is the concentration that gives 50% inhibition.
